Data: ChEMBL document CHEMBL4513216, “Probing the Open Global Health Chemical Diversity Library for Multistage-Active Starting Points for Next-Generation Antimalarials” (ACS Infect Dis, 2020)

Assay: Toxicity liver stage against HepG2, at 10uM
Type: cell-based
Design: test concentration 10 uM, cell line HepG2-A16-CD81EGFP
Conditions: human, HepG2-A16-CD81EGFP cells; read-out: INHIBITION
Summary of the method: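 Uninfected HepG2-A16-CD81EGFP cells, 3 × 10^3 per well, 1536-well, plated on prespotted compound at 10 μM final, parasite-free screening media added to match infected plates; puromycin 10 μM positive, DMSO 0.5% negative; run in parallel with 48 h PbLuc assay at 37 °C, 5% CO2; viability by CellTiter-Glo luminescence, normalized to controls.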

SMILES	cytotoxicity at 10 µM [%]
COc1ccc(-c2noc([C@@H](C)NC(=O)CC(C)C)c2C(=O)O)cc1	2.05
O=C(Cc1cc(-c2ccc3c(c2)OCO3)on1)NC1CCCC1	-2.34
Cc1nnsc1C(=O)NCC1CCN(c2ccccn2)CC1	11.9
COCC(C)NC(=O)c1nnn(-c2ccc(F)cc2)n1 (stereo not given)	-20.6
COCCO[C@@H]1CCN(c2cc(OC)ncn2)[C@H]1Cc1cnn(C)c1	-142
CN(C)C(=O)[C@@H]1C[C@@H]2CCN(C3CCOCC3)C[C@@H]2O1	-7.56
Cc1c(CN2Cc3nccn3CC2c2ccccc2)cnn1C (stereo not given)	-1.13
CCC(=O)N1CCC(c2ncc(C(=O)Nc3ccccc3)c(C)n2)C1 (stereo not given)	6.96
CN(C)Cc1cccc(-c2cccnc2C(=O)NCc2ccccn2)c1	5.39
COc1cc(CCC(=O)N2CCC(c3cncc(C)n3)CC2)on1	4.46
Cc1c[nH]nc1C1CN(c2ncccn2)CCO1 (stereo not given)	4.37
Cc1cc(C)n(C2CCN(S(=O)(=O)N3CCOCC3)CC2)n1	3.88
O=C(O)c1ccc(=O)n(CC(c2ccc(F)cc2)N2CCCCCC2)c1 (stereo not given)	1.31
CNC(=O)C1(CCCc2ccccn2)CN(Cc2coc(C)n2)C1	8.62
O=C(O)c1ccccc1-n1cnc(CN2CCCCCC2)c1	-8.94
CCCn1cc(C(=O)NCc2nnc(-c3ccc(C)nc3)o2)c(C)n1	-0.277
Cn1ccc(C(=O)N2CCCC(c3cc4cccnc4c(O)n3)C2)n1 (stereo not given)	4.53
COc1ccc2[nH]cc(C(=O)N3C[C@@H](O)[C@H](NS(C)(=O)=O)C3)c2c1	-9.26
Cc1cccc(N2CCOC(C(=O)O)C2)c1 (stereo not given)	-8.89
CN(C)[C@@H]1CN(C(=O)c2ccc3ccccc3n2)C[C@H]1O	-22.5
CNc1cncc(C2CCCN2S(=O)(=O)c2cccc(F)c2)n1 (stereo not given)	-15.3
O=C(CN1CCCC1)N1CCCC(c2cc(=O)n3c(n2)CCCCC3)C1 (stereo not given)	-13.7

SMILES	cytotoxicity at 10 µM [%]
CN1CCN(c2ncc(-c3cnccn3)c([C@H]3CCCO3)n2)CC1	-20
Cc1cc2c(=O)n3c(nc2s1)CCN(C(=O)c1cn(C)nc1C)CC3	-22.6
CN(Cc1ccc(F)cc1)CC1(O)CCN(C(=O)c2ccccn2)C1 (stereo not given)	-3
O=C(Cn1cccnc1=O)NC(Cc1ccsc1)c1cccnc1 (stereo not given)	-25.7
Cc1cnn(CC2CCN(CC(O)COc3ccccc3)CC2)c1 (stereo not given)	-1.62
CCc1cnc(CNC(=O)NC2CC(C)(C)OC2(C)C)s1 (stereo not given)	10.3
CCCn1nc2c(cc1=O)CN(CC1CCCCO1)CC2 (stereo not given)	12.5
CN(C)C(=O)c1ccc(-c2cscn2)cc1	1.53
Cc1nc(CN2CCN(c3cncc(Cl)n3)CC2)no1	6.45
Cc1noc(C)c1Cc1nc(C2CC2)no1	5.42
CN(Cc1ccc(F)c2cccnc12)C1CCS(=O)(=O)C1 (stereo not given)	5.93
CCOc1ccc(Cl)c(C(=O)NC(C)C(N)=O)n1 (stereo not given)	7.53
CC(C)N(C)S(=O)(=O)N(Cc1cccs1)Cc1cccs1	-45.2
CN(Cc1c(F)cccc1Cl)C(=O)c1cnn(CCN2CCOCC2)c1	-4.2
COCCN(C)CC1CCCN1S(=O)(=O)Cc1ccccc1F (stereo not given)	6.84
Cc1nn(C)c(Cl)c1C1CCCN1CC(=O)NC1CCCCC1 (stereo not given)	7.09
COCCCS(=O)(=O)N1CCN(c2cccc(O)c2)CC1	4.42
CN(Cc1cnn(C)c1)C1CCCN(Cc2noc(C3CC3)n2)C1 (stereo not given)	-8.44
COCCOc1nc(-c2ccccc2Cl)no1	9.4
COc1c(C2CCCN2C(=O)c2sccc2C#N)c(C)nn1C (stereo not given)	3.33
CCNC(=O)CCC(=O)N1CCC(Oc2cc(C)ccc2C)CC1	-4.59
Cc1c(C(=O)N2CCSCC2)sc2nc(C(F)(F)F)ccc12	-8.58

SMILES	cytotoxicity at 10 µM [%]
CCN(C)C(=O)Nc1cc(F)c(OC)cc1F	-10.4
Cc1ccc(C)c(NC(=O)Cn2nc(C)c(C#N)c2N)c1	-4.57
CCc1noc(CC)c1CC(=O)N1CCCC(N2CCCCC2)C1 (stereo not given)	-15.3
Cc1nc(CNC(C(=O)N2CCOCC2)C(C)C)no1 (stereo not given)	5.76
CCC(C)CNCC1(S(C)(=O)=O)CCOCC1 (stereo not given)	-11.4
CC(NCC(=O)N1CCc2sccc2C1)c1ccccc1F (stereo not given)	1.8
Cc1cnn(C2CN(Cc3noc(C4CC4)n3)C2)c1	4.34
CN1CCC(NCC(O)c2cccc(OCc3ccccc3)c2)CC1 (stereo not given)	-11.7
Cc1cc(CN2CC[C@H]3OCC[C@@]3(C(=O)N3CCOCC3)C2)no1	7.93
Cn1nccc1-c1cnc2n1CCC21CCN(C(=O)C2(C)CC2)CC1	-123
CS(=O)(=O)NC[C@]12COC[C@H]1CN(C(=O)C1CCSCC1)C2	-112
CN1C(=O)CC(c2cnn(C)c2)C12CCN(C(=O)c1ccno1)CC2 (stereo not given)	-74.1
Cc1cccc(N2CC3(CCN(C(=O)NC(C)C)C3)CC2=O)c1 (stereo not given)	-3.7
Cc1ccc2c(c1)[C@@H](CC(=O)N(C)C)CCO2	-3.78
CC[C@H](C)[C@H](N)C(=O)N1CC(=O)c2sc(Nc3ccc(F)cc3)nc2C1	-1.44
CCOC(=O)c1n[nH]cc1CN1CCCC(N(C)Cc2ccccc2)C1 (stereo not given)	-1.44
CCCN(Cc1cccnc1)C(=O)C1CCNC1 (stereo not given)	8.97
COCCN(C)Cc1cn(C)nc1-c1ccc2c(c1)OCCO2	-0.65
CN(Cc1ccon1)C(=O)CN1C(=O)OC(C)(C)C1=O	-108
Cc1ccc2nc(C(=O)N3CC(c4cccnc4)C3)cn2c1	-7.5
COCCCC1(C(=O)O)CCCN(Cc2ccccc2C)C1 (stereo not given)	-4.58
Cc1nc(N(C)C)nc(-c2cccc(-c3ccn(CCCO)n3)c2)c1C	-6.51

SMILES	cytotoxicity at 10 µM [%]
CN(CCCN1CCCCCC1)C(=O)c1ccccc1NCC(=O)O	-4.84
O=c1c2cccnc2ccn1Cc1nccn1C1CC1	-4.87
Cc1cc(C)n(CC2(CNC(=O)C(c3ccccc3F)N(C)C)CC2)n1 (stereo not given)	1.64
Cc1ccsc1[C@@H]1CCN(C(=O)CCc2cc(O)no2)C[C@H]1O	-4.73
Cc1cccc2[nH]c(C3CCCN(Cc4ccc(CO)o4)C3)nc12 (stereo not given)	9.83
CCc1nn(C)c(Cl)c1CN1CCCC2(C1)CN(C)C(=O)O2 (stereo not given)	5.44
CC(Cc1cnccn1)NC(=O)COc1ccc(F)cc1F (stereo not given)	-44.4
COCCN(Cc1sccc1C)c1nc(C)nc2sccc12	-131
COc1ccc(-c2cccc(-c3ccn(CCN(C)C)n3)c2)nn1	-1.39
CN1CCN(Cc2ccccc2Oc2ccc(C(N)=O)cn2)CC1	-23.6
COc1cccc(OCc2cc(C(=O)NC[C@@H]3CCCN3)n[nH]2)c1	0.732
CCO[C@H]1C[C@@H](O)C12CCN(C(=O)CCN1CCCC1=O)CC2	2.12
CCc1nc(C)sc1CN1C[C@@H](C)[C@@](C)(O)C1	-1.47
CN(Cc1ccccc1)C(=O)CCN1CCC2(CC1)[C@H](O)C[C@@H]2O	-7.55
Cc1cc(=O)[nH]c(NCCNC(=O)CN2CCCCCC2)n1	3.28
O=C(COc1cccnc1)NCc1nncn1C1CCCCC1	3.46
CCCOC(C)C(=O)NCc1cc2n(n1)CCCN(C1CCCCC1)C2 (stereo not given)	2.5
CCC(Cn1ccnc1)n1cnc2c(C)csc2c1=O (stereo not given)	-4.34
COCCOC1CCN(C(C(=O)O)c2ccc3c(c2)OCO3)CC1 (stereo not given)	9.07
O=C1CCC(=O)N1c1nn(Cc2cccc(F)c2)cc1Cl	-6.61
COc1ccccc1CNc1cnn(CC(F)F)c1	-5.41
Cc1c(F)cc(C(=O)O)cc1S(=O)(=O)Nc1ccc(C#N)cc1	-6.04

SMILES	cytotoxicity at 10 µM [%]
CC(C)c1nn(C)c(N(C)C)c1CNCc1cccnc1N(C)C	-8.66
CNC(=O)CCCNCc1c(C)nn(C)c1N(C)C	-8.18
Cc1cc(C(=O)NCc2ccnc(N3CCN(C)CC3)c2)c(C)s1	-10.7
CCC1CCCN(C(=O)Cc2csc(-c3ncccn3)n2)C1 (stereo not given)	-5.15
COc1ccc(OC)c(C(O)CN2CC(n3cccn3)C2)c1 (stereo not given)	-8.42
NC(=O)c1ccc(S(=O)(=O)NC2CCN(Cc3ccccc3)C2=O)cc1 (stereo not given)	-9.96
NCCC(=O)Nc1ccc(-c2ccccc2)cc1	-1.81
CC(=O)N1CC2(CCNCC2)c2cc(Cl)ccc21	-0.655
c1ccc(CN2CC[C@@H]3O[C@H](COCc4ccncc4)CC[C@@H]32)nc1	3.5
O=C(c1ccncc1F)N1C[C@@H]2OCCN(CC3CC3)[C@@H]2C1	-141
Cc1ncsc1CN1C[C@@H]2COC[C@]2(CNC(=O)c2ccco2)C1	-73.8
COCCN1C2(CCN(Cc3nccs3)C2)c2ccccc2S1(=O)=O (stereo not given)	-65.7
Cc1ccc(C(=O)N2Cc3c(CN(C)C)nn(C)c3C2)cc1C	1.77
CN(C)C(=O)CN1CC[C@@H]2O[C@@H](COCc3cccnc3)CC[C@@H]21	-67.2
CNC(=O)CN1CCCC12CCN(C(=O)c1cccc(F)c1)CC2	6.62
COCC1CC2(CCN(Cc3ccco3)CC2)CN1C(C)C (stereo not given)	0.0448
CCN1CC[C@@]2(C(=O)N3CCOCC3)CCN(C(=O)C(C)C)CC[C@@H]12	-11.5
COc1ccc(OC)c(CN2CCc3nc4ccsc4c(=O)n3CC2)c1	43.5
Cc1nc(CN2CCO[C@H]3[C@@H](OCc4cccnc4)CC[C@@H]32)cs1	-0.587
O=C1C[C@H]2[C@@H](CCN2Cc2ccccn2)N1CCN1CCOCC1	-1.45
O=C(c1ccncc1F)N1CC[C@@H]2OC(COCC3CC3)CC[C@@H]21 (stereo not given in full)	-4.03
CN(C)C(c1ccccn1)C1CCC(CNC(=O)C2CCCC2)CC1 (stereo not given)	10.5
